Laboratory results: ChEMBL document CHEMBL3392957, “The discovery of 1,2,3,9b-tetrahydro-5H-imidazo[2,1-a]isoindol-5-ones as a new class of respiratory syncytial virus (RSV) fusion inhibitors. Part 1” (Bioorg Med Chem Lett, 2015)

Assays:
[1] = system: Respiratory syncytial virus; test: Selectivity ratio of EC50 for Respiratory syncytial virus A Long harboring F protein D489Y mutant infected in human Hep2 cells to EC50 for wild-type Respiratory syncytial virus A Long infected in human Hep2 cells
[2] = system: Respiratory syncytial virus; test: Antiviral activity against Respiratory syncytial virus A2 infected in human Hep2 cells assessed as inhibition of virus-induced cytopathicity after 5 days by MTT assay; format: functional, organism-based; details: A2, HEp-2, 120 h
Procedure, shortened: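 HEp2 cells (1.0 × 10⁴/well) infected at low moi (e.g. RSV A2 at moi 0.01) and added to serially diluted compound; 5 days at 37 °C, 5% CO₂. CPE read by MTT (1 mg/ml, 2 h, 37 °C), isopropanol, absorbance 540 nm; EC₅₀ by non-linear regression. SD given where n > 2.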

[3] = Cytotoxicity against human Hep2 cells after 5 days by MTT assay; format: cell-based, HEp-2
Procedure, shortened: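 Uninfected HEp2 cells (1.0 × 10⁴/well) with serially diluted compound, 5 days at 37 °C in 5% CO₂; viability by MTT (1 mg/ml, 2 h), isopropanol, absorbance 540 nm; CC₅₀ by non-linear regression.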

Row | SMILES | Ratio EC50 [1] | EC50 [2] [µM] | CC50 at 120 h [3] [µM]
1 | O=c1n(Cc2nc3ccccc3n2CCCCO)c2cnccc2n1C1CC1 | 380 |  | 
2 | Cc1nnnn1/N=C/c1ccc(O)c(C(c2ccc(O)cc2)c2cc(/C=N/n3nnnc3C)ccc2O)c1 | >1400 |  | 
3 | O=C(c1ccccc1)N1CCN2C(=O)c3ccccc3C12c1ccc(Cl)cc1 (racemic) |  | 0.45 | > 20
4 | O=C(c1ccc(F)cc1)N1CCN2C(=O)c3ccccc3C12c1ccccc1 (racemic) |  | 1.1 | > 20
5 | Cc1ccc(C(=O)N2CCN3C(=O)c4ccccc4C23c2ccc(Cl)cc2)cc1 (racemic) |  | 5.8 | 17
6 | O=C1c2ccccc2C2(c3ccc(Cl)cc3)NCCN12 (racemic) |  | > 20 | > 70
7 | O=C(c1ccc(C(F)(F)F)cc1)N1CCN2C(=O)c3ccccc3C12c1ccc(Cl)cc1 (racemic) |  | > 20 | 17
8 | O=C(c1ccc(OC(F)(F)F)cc1)N1CCN2C(=O)c3ccccc3C12c1ccc(Cl)cc1 (racemic) |  | > 20 | 5.7
9 | COc1ccc(C(=O)N2CCN3C(=O)c4ccccc4C23c2ccc(Cl)cc2)cc1 (racemic) |  | > 20 | 16
10 | O=C(c1ccc(F)cc1)N1CCN2C(=O)c3ccccc3C12 (racemic) |  | > 20 | > 20
11 | O=C(c1ccc(F)cc1)N1CCN2C(=O)c3ccccc3C12c1ccc(F)cc1 (racemic) |  | 0.71 | > 20
12 | O=C(c1ccc(F)cc1)N1CCN2C(=O)c3ccccc3C12c1ccc(C(F)(F)F)cc1 (racemic) |  | 0.51 | > 20
13 | Cc1ccc(C23c4ccccc4C(=O)N2CCN3C(=O)c2ccc(F)cc2)cc1 (racemic) |  | 0.18 | > 20
14 | CCc1ccc(C23c4ccccc4C(=O)N2CCN3C(=O)c2ccc(F)cc2)cc1 (racemic) |  | 0.21 | > 18
15 | CCCc1ccc(C23c4ccccc4C(=O)N2CCN3C(=O)c2ccc(F)cc2)cc1 (racemic) |  | 0.27 | 18
16 | CC(C)c1ccc(C23c4ccccc4C(=O)N2CCN3C(=O)c2ccc(F)cc2)cc1 (racemic) |  | 1.2 | > 20
17 | O=C(c1ccc(F)cc1)N1CCN2C(=O)c3ccccc3C12c1ccccn1 (racemic) |  | > 20 | > 20
18 | O=C(c1ccc(F)cc1)N1CCN2C(=O)c3ccccc3C12c1cccnc1 (racemic) |  | 10 | > 20
19 | COc1ccc(C23c4ccccc4C(=O)N2CCN3C(=O)c2ccc(F)cc2)cc1 (racemic) |  | 0.53 | > 20
20 | O=C(c1ccc(F)cc1)N1CCN2C(=O)c3ccccc3C12c1ccc(O)cc1 (racemic) |  | 11 | > 20
21 | CCOc1ccc(C23c4ccccc4C(=O)N2CCN3C(=O)c2ccc(F)cc2)cc1 (racemic) |  | 0.2 | > 20
22 | CCCOc1ccc(C23c4ccccc4C(=O)N2CCN3C(=O)c2ccc(F)cc2)cc1 (racemic) |  | 0.63 | > 20
23 | CC(C)Oc1ccc(C23c4ccccc4C(=O)N2CCN3C(=O)c2ccc(F)cc2)cc1 (racemic) |  | 1.1 | > 20
24 | O=C(c1ccc(F)cc1)N1CCN2C(=O)c3ccccc3C12c1ccc(OCC2CC2)cc1 (racemic) |  | 0.079 | > 20
25 | N#CCOc1ccc(C23c4ccccc4C(=O)N2CCN3C(=O)c2ccc(F)cc2)cc1 (racemic) |  | 0.24 | > 17
26 | COCCOc1ccc(C23c4ccccc4C(=O)N2CCN3C(=O)c2ccc(F)cc2)cc1 (racemic) |  | 0.25 | > 16
27 | COC(=O)COc1ccc(C23c4ccccc4C(=O)N2CCN3C(=O)c2ccc(F)cc2)cc1 (racemic) |  | 3.3 | > 16
